The source of these data is ChEMBL document CHEMBL1155001, “Design, synthesis of novel peptidomimetic derivatives of 4-HPR for rhabdoid tumors” (Bioorg Med Chem Lett, 2008).

What is called IC50 is the midpoint of a concentration-inhibition curve.

Holding throughout (type): functional, cell-based
Assay [1] in a line: Cytotoxicity against INI1 gene deficient human MON cells assessed as cell survival after 3 days by MTS assay. As to conditions: 72 h. Summed up:
(§1)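 INI1-deficient MON rhabdoid tumor cells were grown in RPMI 1640 with 10% FBS, 2 mM L-glutamine, penicillin and streptomycin at 37 °C in 5% CO2. Survival was read by MTS after 3 days. Relative IC50 was taken from a sigmoidal variable-slope fit of % inhibition vs log concentration.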
For orientation: Formazan colour is commonly taken as a measure of viable cells.

The test system of another assay is G-401. The experiment in a line: Cytotoxicity against human G401 cells assessed as cell survival after 3 days by MTS assay. As to conditions: G-401, 72 h.
A short description of assay [2]: Cytotoxicity against human STM cells assessed as cell survival after 3 days by MTS assay. As to conditions: 72 h.
The nature of assay [3]: Cytotoxicity against human MON cells assessed as cell survival after 3 days by MTS assay. As to conditions: 72 h. Summed up:
as §1

Consider `CCC1=C(C)/C(=C/c2ccc(C(=O)Nc3ccc(CO)cc3)cc2)CCC1(C)C`, for which the IC50 in assay [1] was determined as 29.1 µM. Turning to `CCC1=C(C)/C(=C/c2ccc(C(=O)Nc3ccc(O)c(Cl)c3)cc2)CCC1(C)C`, in assay [1], the IC50 was determined as 10.4 µM. Still for that read-out and setting: the same measure for `CCC1=C(C)/C(=C/c2ccc(C(=O)O)cc2)CCC1(C)C`: more than 50 µM; for `CCC1=C(C)/C(=C/c2ccc(C(=O)Nc3ccc(O)c(I)c3)cc2)CCC1(C)C`: 3.15 µM; for `CCC1=C(C)/C(=C/c2ccc(C(=O)Nc3ccc(O)cc3O)cc2)CCC1(C)C`: 47.2 µM. Still for that read-out and setting: for `CCC1=C(C)/C(=C/c2ccc(C(=O)Nc3ccc(O)c(F)c3)cc2)CCC1(C)C` the value was 12.9 µM. Take `CC1=C(/C=C/C(C)=C/C=C/C(C)=C/C(=O)Nc2ccc(O)cc2)C(C)(C)CCC1` [FENRETINIDE]: the IC50 in assay [1] was determined as 14.7 µM; in the assay with G-401 it was 5 µM; in assay [2], 5 µM; in assay [3], 12 µM.
